Legend:
Rattus norvegicus [1] = experiment: Blood glucose concentration 2 hours after the administration in glucose-primed rat at 100 mg/kg.; format: functional
How it was run: (§1)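 Male Sprague-Dawley rats (140-150 g), groups of six, fasted 16 h, then given 100 mg glucose sc in 0.5 mL isotonic NaCl. Test compound given orally right after as an aqueous carboxymethylcellulose suspension (0.5 mL); controls received vehicle. Blood was taken by cardiac puncture under light ether anesthesia 2 h later. Glucose measured by Autoanalyzer modification of Hoffman method; mean percent change versus control group.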

Rattus norvegicus [2] = species on record: Rattus norvegicus; experiment: Percent change in blood glucose concentration in glucose-primed rat to that of control rats.; format: functional; how it was run: as §1
Rattus norvegicus [3] = experiment: Blood glucose concentration at 2 hours after the administration in glucose-primed rat; format: functional; how it was run: as §1
Cavia porcellus [4] = experiment: Percent reduction in blood glucose after perorally administration of compound at 30 mg/kg in normal fasted guinea pig; format: functional; settings: route oral
How it was run: (§2)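 Hartley guinea pigs (450-500 g), male and female, grouped by sex in fours, food withheld 18 h, water allowed. Zero-time blood taken by cardiac puncture, then oral dosing, with a second cardiac sample 5 h later. Reported as percent change in blood glucose relative to the pretreatment value.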

[5] = Lethal dose after intraperitoneal administration in mouse; settings: in vivo, ip
[6] = Lethal dose after peroral administration in mouse; settings: in vivo, po
Rattus norvegicus [7] = experiment: Percent reduction in blood glucose after perorally administration of compound at 29.2 mg/kg in alloxanized rat; format: functional; settings: route oral
How it was run: (§3)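 Male Sprague-Dawley rats (180-220 g) made diabetic with 225 mg/kg alloxan monohydrate intraabdominally; glucosuria checked by reagent strip after 3 days, positives grouped in sixes. Control tail-vein blood taken, oral compound given, blood resampled at 5 h. Reported as percent change in blood glucose versus pretreatment.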

Rattus norvegicus [8] = experiment: Percent reduction in blood glucose after perorally administration of compound at 100 mg/kg in non-glucose-primed rat; settings: route oral
Rattus norvegicus [9] = experiment: Percent reduction in blood glucose after perorally administration of compound at 25 mg/kg in adrenalectomized rat; settings: route oral
Cavia porcellus [10] = experiment: Percent reduction in blood glucose after perorally administration of compound at 100 mg/kg in normal fasted guinea pig; format: functional; settings: route oral; how it was run: as §2
Rattus norvegicus [11] = experiment: Percent reduction in blood glucose after perorally administration of compound at 300 mg/kg in alloxanized rat; format: functional; settings: route oral; how it was run: as §3
Rattus norvegicus [12] = experiment: Percent reduction in blood glucose after perorally administration of compound at 50 mg/kg in glucose-primed rat; format: functional; settings: route oral; how it was run: as §1
Rattus norvegicus [13] = experiment: Percent reduction in blood glucose after perorally administration of compound at 100 mg/kg in glucose-primed rat; format: functional; settings: route oral; how it was run: as §1
Rattus norvegicus [14] = experiment: Percent reduction in blood glucose after perorally administration of compound at 100 mg/kg in non-glucose-primed rat; format: functional; settings: route oral
Rattus norvegicus [15] = experiment: Percent reduction in blood glucose after perorally administration of compound at 25 mg/kg in glucose-primed rat; format: functional; settings: route oral; how it was run: as §1
Rattus norvegicus [16] = experiment: Percent reduction in blood glucose after perorally administration of compound at 25 mg/kg in adrenalectomized rat; format: functional; settings: route oral
Rattus norvegicus [17] = experiment: Percent reduction in blood glucose after perorally administration of compound at 300 mg/kg in non-glucose-primed rat; settings: route oral
Cavia porcellus [18] = experiment: Percent reduction in blood glucose after perorally administration of compound at 25 mg/kg in normal fasted guinea pig; format: functional; settings: route oral; how it was run: as §2
Rattus norvegicus [19] = experiment: Percent reduction in blood glucose after perorally administration of compound at 80 mg/kg in non-glucose-primed rat; format: functional; settings: route oral
Rattus norvegicus [20] = experiment: Percent reduction in blood glucose after perorally administration of compound at 100 mg/kg in alloxanized rat; format: functional; settings: route oral; how it was run: as §3
Rattus norvegicus [21] = experiment: Percent reduction in blood glucose after perorally administration of compound at 120 mg/kg in non-glucose-primed rat; format: functional; settings: route oral
Cavia porcellus [22] = experiment: Percent reduction in blood glucose after perorally administration of compound at 125 mg/kg in normal fasted guinea pig; format: functional; settings: route oral; how it was run: as §2
Cavia porcellus [23] = experiment: Percent reduction in blood glucose after perorally administration of compound at 150 mg/kg in normal fasted guinea pig; format: functional; settings: route oral; how it was run: as §2
Cavia porcellus [24] = experiment: Percent reduction in blood glucose after perorally administration of compound at 160 mg/kg in normal fasted guinea pig; format: functional; settings: route oral; how it was run: as §2
Rattus norvegicus [25] = experiment: Percent reduction in blood glucose after perorally administration of compound at 500 mg/kg in glucose-primed rat; format: functional; settings: route oral; how it was run: as §1
Rattus norvegicus [26] = experiment: Percent reduction in blood glucose after perorally administration of compound at 10 mg/kg in glucose-primed rat; format: functional; settings: route oral; how it was run: as §1
Rattus norvegicus [27] = experiment: Percent reduction in blood glucose after perorally administration of compound at 10 mg/kg in adrenalectomized rat(p= 0.05); format: functional; settings: route oral
Rattus norvegicus [28] = experiment: Percent reduction in blood glucose after perorally administration of compound at 25 mg/kg in non-glucose-primed rat; format: functional; settings: route oral
Rattus norvegicus [29] = experiment: Percent reduction in blood glucose after perorally administration of compound at 250 mg/kg in glucose-primed rat; format: functional; settings: route oral; how it was run: as §1
Rattus norvegicus [30] = experiment: Percent reduction in blood glucose after perorally administration of compound at 20 mg/kg in adrenalectomized rat; format: functional; settings: route oral

COC(=O)c1cc(C)n(/C(=N\c2cccc(C)c2C)c2ccccc2)n1
Blood glucose (Rattus norvegicus [1]): 75.6%
Change (Rattus norvegicus [2]): 8.3%

CCCC/N=C(/c1ccccc1)n1nc(C(=O)OC)cc1C
Blood glucose (Rattus norvegicus [1]): 66.1%
Change (Rattus norvegicus [2]): 21.2%

COC(=O)c1cc(C)n(/C(=N\CC(C)C)c2ccccc2)n1
Blood glucose (Rattus norvegicus [1]): 59.7%
Change (Rattus norvegicus [2]): 25.5%

COC(=O)c1cc(C)n(/C(=N\c2ccccc2)c2ccc(Cl)c(Cl)c2)n1
Blood glucose (Rattus norvegicus [3]): 101.5%
Change (Rattus norvegicus [2]): 24.3%

COC(=O)c1cc(C)n(/C(=N\c2ccccc2)c2ccccc2C)n1
Blood glucose (Rattus norvegicus [3]): 57.7%
Change (Rattus norvegicus [2]): 21.4%

COC(=O)c1cc(-c2ccc(Cl)cc2)n(/C(=N\c2ccc(Cl)cc2)c2ccccc2)n1
Blood glucose (Rattus norvegicus [1]): 77.7%
Change (Rattus norvegicus [2]): 1.2%

COC(=O)c1cc(C)n(/C(=N\CCC(C)C)c2ccccc2)n1
Blood glucose (Rattus norvegicus [1]): 91.3%
Change (Rattus norvegicus [2]): 1.3%

COC(=O)c1cc(-c2ccc(Cl)cc2)n(/C(=N\c2ccc(OC)cc2)c2ccccc2)n1
Blood glucose (Rattus norvegicus [1]): 78.4%
Change (Rattus norvegicus [2]): 3.9%

COC(=O)c1cc(C)n(/C(=N\c2cccc(OC)c2)c2ccccc2)n1
Blood glucose (Rattus norvegicus [3]): 63%
Change (Rattus norvegicus [2]): 22%

COC(=O)c1cc(C)n(/C(=N\CC(C)C)c2ccc(C)cc2)n1
Blood glucose (Rattus norvegicus [1]): 65.2%
Change (Rattus norvegicus [2]): 19%

COC(=O)c1cc(C)n(/C(=N\c2ccc(C)cc2)c2ccc(C)cc2)n1
Blood glucose (Rattus norvegicus [3]): 60.4%
Change (Rattus norvegicus [2]): 25.4%

COC(=O)c1cc(C)n(/C(=N\c2ccc(C)cc2)c2ccccc2)n1
Blood glucose (Rattus norvegicus [3]): 71.9%
Change (Rattus norvegicus [2]): 18.9%

COC(=O)c1cc(C)n(/C(=N\CC(C)C)c2ccc(F)cc2)n1
Blood glucose (Rattus norvegicus [1]): 68.9%
Change (Rattus norvegicus [2]): 1.3%

Cc1cc(C)n(/C(=N\C2CCCCC2)c2ccccc2)n1
Blood glucose (Rattus norvegicus [1]): 69.8%
Change (Rattus norvegicus [2]): 13.6%

COC(=O)c1cc(C)n(/C(=N\c2ccccc2)c2ccccc2OC)n1
Blood glucose (Rattus norvegicus [3]): 58.3%
Change (Rattus norvegicus [2]): 25.7%

Cc1cc(C)n(/C(=N\CC(C)C)c2ccccc2)n1
Blood glucose (Rattus norvegicus [1]): 62.8%
Change (Rattus norvegicus [2]): 10.6%

COC(=O)c1cc(-c2ccc(Cl)cc2)n(/C(=N\c2ccccc2)c2ccccc2)n1
Blood glucose (Rattus norvegicus [1]): 81.1%
Change (Rattus norvegicus [2]): 5.6%

COc1ccc(/N=C(/c2ccccc2)n2nc(C)cc2C)cc1
Blood glucose (Rattus norvegicus [3]): 60.6%
Change (Rattus norvegicus [2]): 27.2%

COC(=O)c1cc(C)n(/C(=N\c2ccccc2)c2ccccc2)n1
Blood glucose (Rattus norvegicus [3]): 58%
Change (Rattus norvegicus [2]): 34.3%

COC(=O)c1cc(C)n(/C(=N\CC(C)C)c2cccc(C(F)(F)F)c2)n1
Blood glucose (Rattus norvegicus [1]): 62.2%
Change (Rattus norvegicus [2]): 25.2%

COC(=O)c1cc(-c2ccc(Cl)cc2)n(/C(=N\c2ccc(C)cc2)c2ccc(C)cc2)n1
Blood glucose (Rattus norvegicus [1]): 69.8%
Change (Rattus norvegicus [2]): 9%

COC(=O)c1cc(C)n(/C(=N\c2ccccc2)c2ccccc2Cl)n1
Blood glucose (Rattus norvegicus [1]): 70%
Change (Rattus norvegicus [2]): 8.9%

COC(=O)c1cc(-c2ccc(Cl)cc2)n(/C(=N\c2ccccc2)c2ccccc2C)n1
Blood glucose (Rattus norvegicus [1]): 71.1%
Change (Rattus norvegicus [2]): 6.3%

COC(=O)c1cc(C)n(/C(=N\C2CCCCC2)c2ccccc2)n1
Reduction (Cavia porcellus [4]): 0%
LD50 [5]: 1000 mg/kg
LD50 [6]: 1000 mg/kg
Blood glucose (Rattus norvegicus [3]): 52.1%
Reduction (Rattus norvegicus [3]): 27%
Change (Rattus norvegicus [2]): 34.5%
Reduction (Rattus norvegicus [7]): 29.5%
Reduction (Rattus norvegicus [8]): 7.6%
Reduction (Rattus norvegicus [9]): 32%

Cc1cc(C)n(/C(=N\c2ccccc2)c2ccccc2)n1
Blood glucose (Rattus norvegicus [3]): 72.1%
Change (Rattus norvegicus [2]): 18.3%

COC(=O)c1cc(C)n(/C(=N\C2CCCCC2)c2ccccc2OC)n1
Blood glucose (Rattus norvegicus [3]): 68.4%
Change (Rattus norvegicus [2]): 20.5%

CC/N=C(/c1ccccc1)n1nc(C(=O)OC)cc1C
Blood glucose (Rattus norvegicus [1]): 54.9%
Change (Rattus norvegicus [2]): 34%

COC(=O)c1cc(-c2ccc(Cl)cc2)n(/C(=N\C2CCCCC2)c2ccccc2OC)n1
Blood glucose (Rattus norvegicus [1]): 69.2%
Change (Rattus norvegicus [2]): 12.9%

COC(=O)c1cc(C)n(/C(=N\c2ccc(OC)cc2)c2ccccc2)n1
Reduction (Cavia porcellus [10]): 21%
LD50 [5]: 1000 mg/kg
LD50 [6]: 1000 mg/kg
Blood glucose (Rattus norvegicus [3]): 62.2%
Change (Rattus norvegicus [2]): 40%
Reduction (Rattus norvegicus [11]): 49%
Reduction (Rattus norvegicus [12]): 33.8%
Reduction (Rattus norvegicus [13]): 51.3%
Reduction (Rattus norvegicus [14]): 31.5%
Reduction (Rattus norvegicus [15]): 35.2%
Reduction (Rattus norvegicus [16]): 44.3%

COC(=O)c1cc(-c2ccc(Cl)cc2)n(/C(=N\C2CCCCC2)c2ccccc2)n1
Blood glucose (Rattus norvegicus [1]): 84.9%
Change (Rattus norvegicus [2]): 4.4%

COC(=O)c1cc(C)n(/C(=N\c2cccc(C(F)(F)F)c2)c2ccccc2)n1
Blood glucose (Rattus norvegicus [3]): 57.9%
Change (Rattus norvegicus [2]): 33.5%

C=CC/N=C(/c1ccccc1)n1nc(C(=O)OC)cc1C
Blood glucose (Rattus norvegicus [1]): 69.6%
Change (Rattus norvegicus [2]): 7%

CC/N=C(/c1ccccc1)n1nc(C)cc1C
Blood glucose (Rattus norvegicus [1]): 58.6%
Change (Rattus norvegicus [2]): 24.7%

COC(=O)c1cc(C)n(/C(=N\c2ccc(Cl)cc2)c2ccccc2)n1
Blood glucose (Rattus norvegicus [1]): 78.7%
Change (Rattus norvegicus [2]): 5.5%

COC(=O)c1cc(C)n(/C(=N\c2ccc(OC)c(OC)c2)c2ccccc2)n1
Blood glucose (Rattus norvegicus [3]): 58%
Change (Rattus norvegicus [2]): 34.1%

COC(=O)c1cc(C)n(/C(=N\c2ccccc2OC)c2ccccc2)n1
Blood glucose (Rattus norvegicus [3]): 96%
Change (Rattus norvegicus [2]): 35.1%

CCC/N=C(/c1ccccc1)n1nc(C(=O)OC)cc1C
Blood glucose (Rattus norvegicus [1]): 80.5%
Change (Rattus norvegicus [2]): 6.2%

CCCCNC(=N)NC(=N)N [BUFORMIN]
Reduction (Cavia porcellus [4]): 50%
LD50 [5]: 140 mg/kg
LD50 [6]: 300 mg/kg
Reduction (Rattus norvegicus [13]): 0%
Reduction (Rattus norvegicus [7]): 21.9%
Reduction (Rattus norvegicus [17]): 25.9%

N=C(N)NC(=N)NCCc1ccccc1 [PHENFORMIN]
Reduction (Cavia porcellus [18]): 46%
Reduction (Rattus norvegicus [19]): 25.3%
Reduction (Rattus norvegicus [13]): 0%
Reduction (Rattus norvegicus [20]): 62%
Reduction (Rattus norvegicus [21]): 52.9%

Cc1ccc(S(=O)(=O)NC(=O)NN2CCCCCC2)cc1 [TOLAZAMIDE]
Reduction (Cavia porcellus [10]): 33.5%
Reduction (Cavia porcellus [22]): 26.7%
Reduction (Cavia porcellus [23]): 30.4%
Reduction (Cavia porcellus [24]): 25%
LD50 [5]: 1000 mg/kg
LD50 [6]: 1000 mg/kg
Reduction (Rattus norvegicus [25]): 51.1%
Reduction (Rattus norvegicus [26]): 28.1%
Reduction (Rattus norvegicus [27]): 75.8%
Reduction (Rattus norvegicus [20]): 0%
Reduction (Rattus norvegicus [15]): 50%
Reduction (Rattus norvegicus [28]): 29.4%
Reduction (Rattus norvegicus [29]): 42.9%
Reduction (Rattus norvegicus [30]): 85.6%

Source: ChEMBL document CHEMBL1121771, “Chemistry and hypoglycemic activity of benzimidoylpyrazoles” (J Med Chem, 1981)
